An excerpt weighted towards active compounds, which were near 2.2% of everything screened.
CHRM1 antagonist: human CHRM1 antagonism. P11229. CHO-K1 hM1, Fluo-8 calcium fluorescence, ACh EC80 antagonist. inhibition, % at 3 µM. 360,000 tested, 1.3% active;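 active means percent inhibition above its own plate's cutoff, namely the mean of that plate's compound wells plus 3 SD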;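 further: peak over basal fluorescence ratio during 140 s after agonist addition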
Target sequence (P11229 whole entry, looked up): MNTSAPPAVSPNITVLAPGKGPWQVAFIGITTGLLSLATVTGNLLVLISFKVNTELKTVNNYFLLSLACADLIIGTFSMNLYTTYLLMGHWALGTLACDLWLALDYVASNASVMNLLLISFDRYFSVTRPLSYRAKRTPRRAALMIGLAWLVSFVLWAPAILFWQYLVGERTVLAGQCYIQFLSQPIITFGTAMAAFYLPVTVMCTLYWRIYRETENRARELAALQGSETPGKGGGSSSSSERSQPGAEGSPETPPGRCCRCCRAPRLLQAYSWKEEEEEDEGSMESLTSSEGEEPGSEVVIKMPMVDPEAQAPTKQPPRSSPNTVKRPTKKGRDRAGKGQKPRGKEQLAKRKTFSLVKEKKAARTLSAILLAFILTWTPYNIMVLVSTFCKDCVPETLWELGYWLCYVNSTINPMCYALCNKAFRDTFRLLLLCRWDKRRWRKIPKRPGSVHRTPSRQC
CHRM1 PAM: positive allosteric modulators of human M1 muscarinic receptor; P11229; CHO-K1 hM1, Fluo-8 calcium fluorescence, ACh EC20; 0% = ACh EC20, 100% = maximal ACh; activation, % at 3 µM; 360,000 tested, 0.088% active; in the data active means activation above about 19%, passing the limit was not always enough
M5 PAM: CHRM5 positive allosteric modulation; P08912; CHO-K1 hM5, Fluo-8 calcium, ACh EC20 PAM; 0% = ACh EC20, 100% = ACh EC100; activation, % at 3 µM; 360,000 tested, 0.3% active; AID 624038;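 active means activation above the run cutoff, the mean activation of all test compounds plus 3 SD, cut at about 18% in these data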
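Assay system – human M5 receptor in CHO-K1 cells · Read-out – % activation, ACh-normalized · Technique – Fluo-8 calcium fluorescence · Dosing – single-point, 3 µM nominal · Incubation – Fluo-8 loading 80 min at 37 °C plus 30 min room temperature · Repeats – singlicate, one well per test compound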
CHRM5 agonist: agonists of human muscarinic M5 receptor (CHRM5). P08912. CHO-K1 hM5 cells, Fluo-8 calcium fluorescence; 0% DMSO wells, 100% maximal acetylcholine response. activation, % at 3 µM. 360,000 tested, 0.19% active. AID 624037;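 active means activation above the run's mean over test compounds plus 3 SD, cut at about 23% in these data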;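 further: signal is peak over basal fluorescence ratio across the kinetic read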
M5 antag: antagonists of human muscarinic M5 receptor (CHRM5); P08912; CHO-hM5 cells, Fluo-8 calcium fluorescence, ACh EC80; inhibition, % at 3 µM; 360,000 tested, 0.59% active; AID 624040;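 active means inhibition above a per-plate cutoff, the mean of that plate's test compounds plus 3 SD, cut at about 27% in these data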
CHRM1 agonist: agonists of human M1 muscarinic receptor. CHO-K1 hM1, Fluo-8 calcium fluorescence, agonist mode; 0% DMSO, 100% acetylcholine EC100. activation, % at 3 µM. 360,000 tested, 0.33% active. AID 588814;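 active means activation above the run's mean compound activation plus 3 SD, cut at about 16% in these data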;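 further: peak over basal fluorescence ratio within a 140 s kinetic read after compound addition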
Each line names hits and unclear results; the compound was inactive in the other large screens.

CCN(CC)S(=O)(=O)c1ccc(/C=C/C(=O)Nc2ccc(F)cc2F)cc1	none
O=[N+]([O-])c1cccc(Cl)c1CSc1ccccn1	none
O=C1c2cccc3c(N4CCCCC4)ccc(c23)C(=O)N1c1ccccc1O	CHRM1 antagonist 44, CHRM5 agonist 28, M5 antag 35, CHRM1 agonist 40
CC1CCCN(C(=S)NCCc2ccccc2)C1 (stereo unspecified)	M5 PAM 19
Cn1c(N=Nc2ccc(N3CCOCC3)cc2)[n+](C)c2ccccc21	none
CC(=O)c1ccc2c(c1)N(CCCN(C)C)c1ccccc1S2	CHRM1 antagonist 95, M5 antag 70
CCC[N+]1(CC#CCC(c2ccccc2)c2ccccc2)CCCCC1	CHRM1 antagonist 63.3
O=c1cc2c(nn1Cc1cccc(Cl)c1)-c1ccccc1CC2	none
C(=C\c1ccccc1)/CN1CCN(C(c2cccc3ccccc23)c2nnnn2Cc2ccccc2)CC1 (stereo unspecified)	M5 antag 38
O=C(Nc1cccc2c1CCCC2)c1cc(C2CCCCN2C(=O)CCCc2ccccc2)on1 (stereo unspecified)	none
COC(C(=O)Nc1ccnn1C1CCN(Cc2cnn(C(C)C)c2)CC1)c1ccccc1 (stereo unspecified)	none
Cc1[nH]n(-c2ccc([N+](=O)[O-])cc2)c(=O)c1C=NCCc1c(C)[nH]c2ccccc12	none
COc1ccc(C/C(C)=N/NC(=O)c2cccnc2)cc1	M5 PAM 19
O=C(Nc1cccc(-c2nc3ccccc3o2)c1)c1ccc(N2C(=O)C3C4C=CC(C4)C3C2=O)cc1 (stereo unspecified)	CHRM1 antagonist 37
COc1cccc(CC2(CO)CCN(CC3=CC[C@H]4C[C@@H]3C4(C)C)CC2)c1	CHRM1 antagonist 36
COc1cc(/C=C(\C#N)C(=O)c2c[nH]c3ccccc23)cc(OC)c1O	CHRM1 agonist 22.6
CCC(=O)N1CCCc2cc(S(=O)(=O)N3CCN(c4ccccn4)CC3)ccc21	M5 PAM 33
O=C(CCC(=O)OCC(F)(F)C(F)F)Nc1ccccc1F	none
Cc1[nH]c2ccccc2c1/C=N\NC(=O)c1ccco1	CHRM1 PAM 24
Cc1ccc([N+](=O)[O-])c(C(=O)N/N=C/c2cccs2)c1	none
COc1cc(NC(=S)N2CCN(C(c3ccccc3)c3ccccc3)CC2)cc(OC)c1	CHRM1 antagonist 30
COc1ccc(C(CNC(=O)COc2ccccc2C)N2CCCCC2)cc1 (stereo unspecified)	none
COc1ccc(CNC(=O)C2CSC(=O)C2)cc1 (stereo unspecified)	none
CC1CCCN(CC(=O)N2c3ccccc3Sc3ccccc32)C1 (stereo unspecified)	CHRM1 antagonist 81.3, M5 antag 30.5
CC1(C)N=C(N)N=C(N)N1c1ccc(Oc2ccc(Cl)cc2)c(Cl)c1	CHRM1 antagonist 54.9, M5 antag 33.3
CCOC(=O)N1CCC(NC(=O)C2CCN(S(=O)(=O)c3c(C)noc3C)CC2)CC1	none
Cn1cc(CN2CCCC(C(=O)c3ccc(-c4ccccc4)c(F)c3)C2)cn1 (stereo unspecified)	CHRM1 antagonist 28
CCCCN(CC)CCCNC(=O)c1ccc2c(c1)N(CC)C(=O)c1ccccc1S2(=O)=O	none
S=C(NCCc1ccccc1)Nc1ccc(N2CCCCC2)cc1	none
Cc1ccc2c(c1)[C@H]1[C@H](CO2)[C@H](c2ccccc2)[C@]2(C)C(=O)N(Cc3ccc(Cl)cc3)CC(=O)N12	none
O=C(Nc1cc(S(=O)(=O)N2CCCCCC2)ccc1OCC(F)(F)F)c1cnccn1	none
O=C(NCc1cccnc1)C(=O)C1C(=O)Nc2ccccc21 (stereo unspecified)	M5 PAM 18
COc1ccc(C(=O)N/C(=C/c2cccs2)C(=O)NN)cc1OC	none
Cn1ccnc1C1CCCCN1Cc1nc(-c2ccc3c(c2)OCO3)no1 (stereo unspecified)	CHRM1 antagonist 59
N#CCC(=O)Nc1ccc(C(=O)OCC(=O)Nc2ccccc2Sc2ccccc2)cc1	M5 antag 28
FC(F)(F)c1cccc(NC(=S)N2CCCCCC2)c1	none
CC1CCC(C(C)C)C(OC(=O)C[n+]2cc(-c3ccc(Cl)cc3)n3c2CCCCC3)C1 (stereo unspecified)	CHRM1 antagonist 75, M5 antag 75
CC(C)N1CCC1(C)C(=O)Nc1cccc2ccccc12 (stereo unspecified)	none
CCC(C)/C=C/C1=CC2=C(Cl)C(=O)C3(C)OC(=O)C(C(=O)C(C)C(C)O)C3C2=CO1 (stereo unspecified)	none
CC(C)n1c(O)c(N=NC(=O)c2ccccc2NS(=O)(=O)c2cccs2)c2ccccc21	none
O=C1CC(c2ccccc2)CN1C(=O)c1cccnc1 (stereo unspecified)	M5 PAM 19
CCOc1ccc(NC(=S)Nc2ccc3nsnc3c2)cc1	none
CC(C)(C)OC(=O)N[C@@H](Cc1ccccc1)C(=O)NCC1CCC(C(=O)N[C@@H](CC(=O)O)C(=O)O)CC1 (stereo partly specified)	none
O=C(Nc1cccc([N+](=O)[O-])c1)NC1CCCCCCC1	M5 antag 29
CS(=O)(=O)N1CCCC(c2nc(-c3ccc(S(=O)(=O)NCc4ccccc4)cc3)no2)C1 (stereo unspecified)	CHRM1 antagonist 36, M5 antag 29
COc1ccc([C@H]2CC(=O)C=C(c3ccc(CNC(=O)OC(C)(C)C)cc3)C2)cc1	CHRM1 antagonist 34
O=C(c1cc(COc2cccc3cccnc23)on1)N1CCC[C@H]1CO	none
O=C(CCc1ccccc1)NC(NC(=S)Nc1cccc(Cl)c1)C(Cl)(Cl)Cl (stereo unspecified)	M5 antag 34
C=CCNc1oc(-c2cccs2)nc1C#N	none
COc1ccccc1C(=O)Nc1ccc(S(=O)(=O)N2CCc3ccccc32)cc1	none
CCN(CC)S(=O)(=O)c1ccc(C(=O)NCc2ccc3c(c2)cc(C)n3C)cc1	CHRM1 antagonist 57
O=C(COC(=O)c1c2c(nc3ccccc13)/C(=C\c1cccs1)CCC2)Nc1ccccc1	CHRM1 antagonist 31.7
COc1cccc(CN(C)C(=O)c2cc(COc3c(F)cccc3F)on2)c1	none
CCN(C(=O)CC(C)C)c1nnc(Cn2nnc3ccccc32)s1	none
Cc1ccc(CN2CCNC(=O)C2CC(=O)N(C)C(C2CC2)C2CC2)o1 (stereo unspecified)	none
COc1ccc(OC)c(S(=O)(=O)N2CCC(C(=O)Nc3cccc(C)c3C)CC2)c1	none
CN(C)c1ccc(O)c2c1CC1CC3[C@@H](N(C)C)C(=O)C(C(N)=O)=C(O)[C@]3(O)C(=O)C1=C2O (stereo partly specified)	none
CC(=O)c1ccc2ccccc2c1OC(=O)c1ccncc1	none
Cc1cccc(NC(=O)c2ccc(OCc3c(C)noc3C)cc2)c1	none
CCn1nc(C(=O)NNC(=O)c2ccccc2OCc2c(C)noc2C)c2ccccc2c1=O	none
CC(Cc1cccs1)NC(=O)c1cccs1 (stereo unspecified)	none
CC(=O)C(=Cc1ccc(Cl)cc1)C(=O)c1ccccc1	M5 PAM 22
